From ChEMBL document CHEMBL4368872, “Synthesis and anticonvulsant activity of phenoxyacetyl derivatives of amines, including aminoalkanols and amino acids” (Medchemcomm, 2018)
Calls of active or inactive are those of the source. The calls are words filed in the database; no cut-off is given here.

Columns and labels:
[1] = Neurotoxicity in CF-1 mouse at 30 mg/kg, ip measured after 4 hrs by rotarod test; assay type: toxicity, organism-based; conditions: in vivo
Method in brief: (§1)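 Mice dosed i.p. were placed on a 1 in. knurled rod turning at 6 rpm. Toxicity was scored as failure to keep balance for at least 1 min, i.e. falling off three or more times. Results are reported as animals showing toxicity / animals tested at each time point.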

[2] = Neurotoxicity in CF-1 mouse at 100 mg/kg, ip measured after 4 hrs by rotarod test; assay type: toxicity, organism-based; conditions: in vivo; method in brief: as §1
Mus musculus [3] = assay: Anticonvulsant activity in CF-1 mouse model of maximal electroshock-induced seizure assessed as suppression of tonic hind limb extension at 300 mg/kg, ip measured at 4 hrs post dose; assay type: functional, organism-based
Method in brief: (§2)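 Mice dosed i.p. and given maximal electroshock at 50 mA. Read-out is protection, reported as number protected / number tested at 0.25, 0.5, 1 and 4 h after dosing.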

Mus musculus [4] = assay: Anticonvulsant activity in CF-1 mouse model of subcutaneous pentylenetetrazole-induced seizure assessed as reduction in convulsions at 100 mg/kg, ip measured at 4 hrs post dose; assay type: functional, organism-based
Method in brief: (§3)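 Mice dosed i.p., then given pentylenetetrazole 85 mg/kg in 0.9% NaCl s.c. into the posterior midline of the neck. Seizures watched for at least 30 min. Scored as protected / tested at 0.5 and 4 h.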

Mus musculus [5] = assay: Anticonvulsant activity in CF-1 mouse model of subcutaneous pentylenetetrazole-induced seizure assessed as reduction in convulsions at 300 mg/kg, ip measured at 4 hrs post dose; assay type: functional, organism-based; method in brief: as §3
Mus musculus [6] = assay: Anticonvulsant activity in CF-1 mouse model of maximal electroshock-induced seizure assessed as suppression of tonic hind limb extension at 30 mg/kg, ip measured at 0.5 hrs post dose; assay type: functional, organism-based; method in brief: as §2
[7] = Neurotoxicity in CF-1 mouse at 300 mg/kg, ip measured after 4 hrs by rotarod test; assay type: toxicity, organism-based; conditions: in vivo; method in brief: as §1
[8] = Neurotoxicity in CF-1 mouse at 100 mg/kg, ip measured after 0.5 hrs by rotarod test; assay type: toxicity, organism-based; conditions: in vivo; method in brief: as §1
Mus musculus [9] = assay: Anticonvulsant activity in CF-1 mouse model of subcutaneous pentylenetetrazole-induced seizure assessed as reduction in convulsions at 100 mg/kg, ip measured at 0.5 hrs post dose; assay type: functional, organism-based; method in brief: as §3
Mus musculus [10] = assay: Anticonvulsant activity in CF-1 mouse model of subcutaneous pentylenetetrazole-induced seizure assessed as reduction in convulsions at 300 mg/kg, ip measured at 0.5 hrs post dose; assay type: functional, organism-based; method in brief: as §3
Mus musculus [11] = assay: Anticonvulsant activity in CF-1 mouse model of maximal electroshock-induced seizure assessed as suppression of tonic hind limb extension at 300 mg/kg, ip measured at 0.5 hrs post dose; assay type: functional, organism-based; method in brief: as §2
[12] = Neurotoxicity in CF-1 mouse at 30 mg/kg, ip measured after 0.5 hrs by rotarod test; assay type: toxicity, organism-based; conditions: in vivo; method in brief: as §1
Mus musculus [13] = assay: Anticonvulsant activity in CF-1 mouse model of subcutaneous pentylenetetrazole-induced seizure assessed as reduction in convulsions at 30 mg/kg, ip measured at 4 hrs post dose; assay type: functional, organism-based; method in brief: as §3
[14] = Neurotoxicity in CF-1 mouse at 300 mg/kg, ip measured after 0.5 hrs by rotarod test; assay type: toxicity, organism-based; conditions: in vivo; method in brief: as §1
Mus musculus [15] = assay: Anticonvulsant activity in CF-1 mouse model of subcutaneous pentylenetetrazole-induced seizure assessed as reduction in convulsions at 30 mg/kg, ip measured at 0.5 hrs post dose; assay type: functional, organism-based; method in brief: as §3
Mus musculus [16] = assay: Anticonvulsant activity in CF-1 mouse model of maximal electroshock-induced seizure assessed as suppression of tonic hind limb extension at 30 mg/kg, ip measured at 4 hrs post dose; assay type: functional, organism-based; method in brief: as §2
Mus musculus [17] = assay: Anticonvulsant activity in CF-1 mouse model of maximal electroshock-induced seizure assessed as suppression of tonic hind limb extension at 100 mg/kg, ip measured at 4 hrs post dose; assay type: functional, organism-based; method in brief: as §2
Mus musculus [18] = assay: Anticonvulsant activity in CF-1 mouse model of maximal electroshock-induced seizure assessed as suppression of tonic hind limb extension at 100 mg/kg, ip measured at 0.5 hrs post dose; assay type: functional, organism-based; method in brief: as §2
Mus musculus [19] = assay: Anticonvulsant activity in CF-1 mouse model of maximal electroshock-induced seizure assessed as suppression of tonic hind limb extension at 100 mg/kg, ip measured at 0.25 hrs post dose; assay type: functional, organism-based; method in brief: as §2
[20] = Neurotoxicity in CF-1 mouse at 100 mg/kg, ip measured after 0.25 hrs by rotarod test; assay type: toxicity, organism-based; conditions: in vivo; method in brief: as §1
Mus musculus [21] = assay: Anticonvulsant activity in CF-1 mouse model of maximal electroshock-induced seizure assessed as suppression of tonic hind limb extension at 100 mg/kg, ip measured at 1 hr post dose; assay type: functional, organism-based; method in brief: as §2

| Compound | Activity [1] | Activity [2] | Activity (Mus musculus [3]) | Activity (Mus musculus [4]) | Activity (Mus musculus [5]) | Activity (Mus musculus [6]) | Activity [7] | Activity [8] | Activity (Mus musculus [9]) | Activity (Mus musculus [10]) | Activity (Mus musculus [11]) | Activity [12] | Activity (Mus musculus [13]) | Activity [14] | Activity (Mus musculus [15]) | Activity (Mus musculus [16]) | Activity (Mus musculus [17]) | Activity (Mus musculus [18]) | also measured |
| --- | --- | --- | --- | --- | --- | --- | --- | --- | --- | --- | --- | --- | --- | --- | --- | --- | --- | --- | --- |
| Cc1cccc(C)c1OCC(=O)N[C@@H](C)C(=O)O | Non-Toxic | Non-Toxic | inactive | inactive | inactive | inactive | Non-Toxic | Non-Toxic | inactive | inactive | inactive | Non-Toxic | inactive | Non-Toxic | inactive | inactive | inactive | inactive |  |
| Cc1cccc(C)c1OCC(=O)N[C@H](C)C(N)=O | Non-Toxic | Non-Toxic | inactive | inactive | inactive | inactive | Non-Toxic |  | inactive | inactive | Active | Non-Toxic |  |  | inactive | inactive | inactive | inactive | Activity (Mus musculus [19]): inactive; Activity [20]: Non-Toxic; Activity (Mus musculus [21]): inactive |
| Cc1cccc(C)c1OCC(=O)NCCc1ccccc1 | Non-Toxic | Non-Toxic | inactive | inactive | inactive | inactive | Non-Toxic | Non-Toxic | inactive | inactive | inactive | Non-Toxic | inactive |  | inactive | inactive | inactive | inactive |  |
| Cc1cc(C)c(OCC(=O)NCC(O)c2ccccc2)c(C)c1 (configuration not stated) | Non-Toxic | Non-Toxic | inactive | inactive | inactive | inactive | Non-Toxic | Non-Toxic | inactive | inactive | inactive | Non-Toxic | inactive | Toxic | inactive | inactive | inactive | inactive |  |
| Cc1cccc(C)c1OCC(=O)NC(C)C(=O)O (configuration not stated) | Non-Toxic | Non-Toxic | inactive | inactive | inactive | inactive | Non-Toxic | Non-Toxic | inactive | inactive | inactive | Non-Toxic | inactive | Non-Toxic | inactive | inactive | inactive | inactive |  |
| Cc1cccc(C)c1OCC(=O)N[C@@H](C)CO | Non-Toxic |  | Active | inactive | inactive | inactive |  |  | inactive | inactive | Active |  | inactive |  | inactive | inactive | inactive | inactive |  |
